From ChEMBL document CHEMBL4052615, “Discovery of 4-amino-3-arylsulfoquinolines, a novel non-acetylenic chemotype of metabotropic glutamate 5 (mGlu5) receptor negative allosteric modulators” (Eur J Med Chem, 2017)

Target: Metabotropic glutamate receptor 5 (Homo sapiens, UniProt P41594)
Assay: Displacement of [3H]M-MPEP from mGluR5 (unknown origin) at 1 uM measured after 60 mins relative to control
Procedure, shortened: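 Rat cerebrocortical membranes or membranes from A18 cells expressing human mGlu5a, incubated with [³H]M-MPEP and test compound at 1 µM in 50 mM Tris pH 7.6 with 2 mM MgCl₂ and 2 mM CaCl₂, 60 min at 25°C. Non-specific binding was taken with […]. Result is % displacement, run in duplicate or triplicate.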

Sequence of Metabotropic glutamate receptor 5 (P41594 21-1212 limits assumed): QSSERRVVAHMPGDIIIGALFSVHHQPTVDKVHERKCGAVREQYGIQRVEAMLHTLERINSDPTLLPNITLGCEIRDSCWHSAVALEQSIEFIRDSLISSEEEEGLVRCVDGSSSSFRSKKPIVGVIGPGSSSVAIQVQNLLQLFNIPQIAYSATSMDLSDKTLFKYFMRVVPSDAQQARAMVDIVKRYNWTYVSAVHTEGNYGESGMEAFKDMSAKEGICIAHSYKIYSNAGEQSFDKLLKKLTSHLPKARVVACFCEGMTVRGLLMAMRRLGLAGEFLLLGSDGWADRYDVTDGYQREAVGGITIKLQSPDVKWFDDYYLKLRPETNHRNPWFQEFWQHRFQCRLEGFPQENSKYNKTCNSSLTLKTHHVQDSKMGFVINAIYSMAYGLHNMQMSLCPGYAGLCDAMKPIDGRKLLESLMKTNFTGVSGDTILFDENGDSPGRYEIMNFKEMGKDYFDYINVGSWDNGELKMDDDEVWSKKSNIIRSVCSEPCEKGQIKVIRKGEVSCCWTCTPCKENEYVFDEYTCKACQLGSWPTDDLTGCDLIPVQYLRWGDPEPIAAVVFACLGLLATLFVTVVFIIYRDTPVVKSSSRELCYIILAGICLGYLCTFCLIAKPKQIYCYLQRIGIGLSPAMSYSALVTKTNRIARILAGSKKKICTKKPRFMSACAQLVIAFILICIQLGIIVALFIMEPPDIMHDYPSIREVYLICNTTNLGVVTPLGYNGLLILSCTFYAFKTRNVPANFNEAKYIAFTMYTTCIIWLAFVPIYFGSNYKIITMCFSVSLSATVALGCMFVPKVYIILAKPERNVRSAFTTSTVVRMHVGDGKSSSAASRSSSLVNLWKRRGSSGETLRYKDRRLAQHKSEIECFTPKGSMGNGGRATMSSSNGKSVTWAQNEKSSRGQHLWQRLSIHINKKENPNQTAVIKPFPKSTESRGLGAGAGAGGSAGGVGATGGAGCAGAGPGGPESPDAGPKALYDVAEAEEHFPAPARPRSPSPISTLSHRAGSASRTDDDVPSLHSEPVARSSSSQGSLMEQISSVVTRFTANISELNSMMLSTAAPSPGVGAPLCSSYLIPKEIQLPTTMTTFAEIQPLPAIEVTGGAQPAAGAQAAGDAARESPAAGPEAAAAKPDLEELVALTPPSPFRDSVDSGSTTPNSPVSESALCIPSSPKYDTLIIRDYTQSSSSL

SMILES	inhibition [%]
N#Cc1cccc(S(=O)(=O)c2cnc3cc(F)ccc3c2N2CCOCC2)c1	71 to 71.4
CC1CCN(c2c(S(=O)(=O)c3ccccc3)cnc3ccc(F)cc23)CC1	40
O=S(=O)(c1ccc(F)c(Cl)c1)c1cnc2ccc(F)cc2c1N1CCOCC1	58
COc1cccc(S(=O)(=O)c2cnc3cc(F)ccc3c2N2CCC(C)CC2)c1	90
O=S(=O)(c1cc(F)cc(F)c1)c1cnc2ccc(Cl)cc2c1N1CCOCC1	7
CC1CCN(c2c(S(=O)(=O)c3ccc(C#N)cc3)cnc3ccc(Cl)cc23)CC1	31
Cc1ccc2ncc(S(=O)(=O)c3ccc(F)c(Cl)c3)c(N3CCC(C)CC3)c2c1	93
COc1ccc(S(=O)(=O)c2cnc3ccc(Cl)cc3c2N2CCOCC2)cc1OC	-2
O=S(=O)(c1cc(F)cc(F)c1)c1cnc2cc(Cl)ccc2c1N1CCOCC1	67
CC1CCN(c2c(S(=O)(=O)c3ccc(Cl)c(Cl)c3)cnc3cc(F)ccc23)CC1	94
Cc1ccc(S(=O)(=O)c2cnc3ccc(F)cc3c2N2CCC(C)CC2)cc1	91
CC1CCN(c2c(S(=O)(=O)c3ccc(Cl)cc3)cnc3c(F)cccc23)CC1	85
COc1ccc2ncc(S(=O)(=O)c3ccc(OC)c(Cl)c3)c(N3CCC(C)CC3)c2c1	21
Cc1ccc2ncc(S(=O)(=O)c3ccc(F)cc3)c(N3CCC(C)CC3)c2c1	90
COc1ccc(S(=O)(=O)c2cnc3ccc(Cl)cc3c2N2CCC(C)CC2)cc1OC	61
CC1CCN(c2c(S(=O)(=O)c3ccc(Cl)c(Cl)c3)cnc3cc(Cl)ccc23)CC1	89
CC1CCN(c2c(S(=O)(=O)c3ccccc3)cnc3cc(F)ccc23)CC1	87
N#Cc1ccc(S(=O)(=O)c2cnc3ccc(Cl)cc3c2N2CCOCC2)cc1	4
COCC1CCN(c2c(S(=O)(=O)c3cc(F)cc(F)c3)cnc3cc(F)ccc23)CC1	83
COCC1CCN(c2c(S(=O)(=O)c3cccc(F)c3)cnc3cc(F)ccc23)CC1	70.5
Cc1ccc(S(=O)(=O)c2cnc3ccc(F)cc3c2N2CCC(C)CC2)cc1Cl	91

SMILES	inhibition [%]
O=S(=O)(c1ccc(Cl)c(Cl)c1)c1cnc2ccc(Cl)cc2c1N1CCOCC1	63
COc1ccc2ncc(S(=O)(=O)c3ccc(Cl)c(Cl)c3)c(N3CCC(C)CC3)c2c1	87
COc1ccc2ncc(S(=O)(=O)c3ccc(F)cc3)c(N3CCOCC3)c2c1	7
COc1ccc2ncc(S(=O)(=O)c3cccc(C#N)c3)c(N3CCOCC3)c2c1	20
Cc1ccc2ncc(S(=O)(=O)c3ccc(Cl)c(Cl)c3)c(N3CCOCC3)c2c1	76
Cc1ccc2ncc(S(=O)(=O)c3cc(F)cc(F)c3)c(N3CCOCC3)c2c1	34
CC1CCN(c2c(S(=O)(=O)c3ccc(F)c(F)c3)cnc3ccc(Cl)cc23)CC1	72
COc1ccc(S(=O)(=O)c2cnc3ccc(Cl)cc3c2N2CCC(C)CC2)cc1Cl	46
COc1ccc2ncc(S(=O)(=O)c3ccc(C#N)cc3)c(N3CCOCC3)c2c1	2
COc1ccc(S(=O)(=O)c2cnc3ccc(F)cc3c2N2CCC(C)CC2)cc1Cl	82
CC1CCN(c2c(S(=O)(=O)c3cccc(C#N)c3)cnc3ccc(F)cc23)CC1	93
CC1CCN(c2c(S(=O)(=O)c3ccc(Cl)c(Cl)c3)cnc3c(F)cccc23)CC1	95
O=S(=O)(c1ccc(Cl)cc1)c1cnc2cc(Cl)ccc2c1N1CCOCC1	55
O=S(=O)(c1ccc(F)c(Cl)c1)c1cnc2c(F)cccc2c1N1CCOCC1	83
COc1cccc(S(=O)(=O)c2cnc3ccc(C)cc3c2N2CCOCC2)c1	65
Cc1ccc(S(=O)(=O)c2cnc3ccc(Cl)cc3c2N2CCC(C)CC2)cc1	95
Cc1ccc2ncc(S(=O)(=O)c3ccc(F)c(Cl)c3)c(N3CCOCC3)c2c1	73
O=S(=O)(c1cccc(Cl)c1)c1cnc2ccc(Cl)cc2c1N1CCOCC1	24
COc1cccc(S(=O)(=O)c2cnc3cc(Cl)ccc3c2N2CCOCC2)c1	70
Cc1ccc(S(=O)(=O)c2cnc3ccc(F)cc3c2N2CCC(C)CC2)cc1F	86
O=S(=O)(c1ccccc1)c1cnc2ccc(Cl)cc2c1N1CCOCC1	18

SMILES	inhibition [%]
CC1CCN(c2c(S(=O)(=O)c3cccc(F)c3)cnc3c(F)cccc23)CC1	62
O=S(=O)(c1ccc(F)cc1)c1cnc2cc(Cl)ccc2c1N1CCOCC1	14
CC1CCN(c2c(S(=O)(=O)c3ccc(F)c(F)c3)cnc3cc(Cl)ccc23)CC1	90
N#Cc1cccc(S(=O)(=O)c2cnc3cc(F)ccc3c2N2CCSCC2)c1	80.9
Cc1ccc(S(=O)(=O)c2cnc3ccc(Cl)cc3c2N2CCOCC2)cc1C	90
COc1ccc(S(=O)(=O)c2cnc3cc(F)ccc3c2N2CCC(C)CC2)cc1OC	83
COc1ccc(S(=O)(=O)c2cnc3ccc(F)cc3c2N2CCOCC2)cc1	18
O=S(=O)(c1ccc(F)c(F)c1)c1cnc2ccc(F)cc2c1N1CCOCC1	10
Cc1ccc2ncc(S(=O)(=O)c3ccc(F)c(F)c3)c(N3CCOCC3)c2c1	24
Cc1ccc2ncc(S(=O)(=O)c3cccc(C#N)c3)c(N3CCOCC3)c2c1	58
Cc1ccc(S(=O)(=O)c2cnc3cc(Cl)ccc3c2N2CCC(C)CC2)cc1	94
CC1CCN(c2c(S(=O)(=O)c3ccc(F)cc3)cnc3ccc(F)cc23)CC1	87
COc1ccc2ncc(S(=O)(=O)c3cc(Cl)cc(Cl)c3)c(N3CCC(C)CC3)c2c1	87
O=S(=O)(c1ccccc1)c1cnc2c(F)cccc2c1N1CCOCC1	4
Cc1ccc2ncc(S(=O)(=O)c3ccc(C)c(F)c3)c(N3CCC(C)CC3)c2c1	91
CC1CCN(c2c(S(=O)(=O)c3cc(Cl)cc(Cl)c3)cnc3cc(F)ccc23)CC1	87
Cc1ccc2ncc(S(=O)(=O)c3ccccc3)c(N3CCC(C)CC3)c2c1	67
Cc1cc(C)cc(S(=O)(=O)c2cnc3ccc(C)cc3c2N2CCC(C)CC2)c1	80
O=S(=O)(c1ccccc1)c1cnc2cc(F)ccc2c1N1CCOCC1	4

Second part, the compound after the results:

inhibition [%]	SMILES
90	CC1CCN(c2c(S(=O)(=O)c3ccc(Cl)cc3)cnc3cc(F)ccc23)CC1
86	O=S(=O)(c1ccc(Cl)c(Cl)c1)c1cnc2c(F)cccc2c1N1CCOCC1
75	O=S(=O)(c1ccc(F)cc1)c1cnc2cc(Cl)ccc2c1N1CCC(CO)CC1
3.6	O=S(=O)(c1ccccc1)c1cnc2ccccc2c1Nc1ccccc1
28	COc1cccc(S(=O)(=O)c2cnc3ccc(Cl)cc3c2N2CCOCC2)c1
91	COCC1CCN(c2c(S(=O)(=O)c3cccc(C#N)c3)cnc3cc(F)ccc23)CC1
69	CC1CCN(c2c(S(=O)(=O)c3cc(Cl)cc(Cl)c3)cnc3ccc(F)cc23)CC1
70	CC1CCN(c2c(S(=O)(=O)c3ccc(C#N)cc3)cnc3cc(Cl)ccc23)CC1
77	O=S(=O)(c1cc(Cl)cc(Cl)c1)c1cnc2c(F)cccc2c1N1CCOCC1
81	O=S(=O)(c1cccc(Cl)c1)c1cnc2cc(Cl)ccc2c1N1CCOCC1
2	N#Cc1ccc(S(=O)(=O)c2cnc3cc(Cl)ccc3c2N2CCOCC2)cc1
95	CC1CCN(c2c(S(=O)(=O)c3ccc(F)c(Cl)c3)cnc3c(F)cccc23)CC1
93	Cc1ccc(S(=O)(=O)c2cnc3c(F)cccc3c2N2CCC(C)CC2)cc1F
26	CC1CCN(c2c(S(=O)(=O)c3ccc(F)cc3)cnc3c(F)cccc23)CC1
24	Cc1cc(C)cc(S(=O)(=O)c2cnc3cc(Cl)ccc3c2N2CCOCC2)c1
17	O=S(=O)(c1cc(Cl)cc(Cl)c1)c1cnc2ccc(F)cc2c1N1CCOCC1
55	Cc1ccc2ncc(S(=O)(=O)c3ccc(C#N)cc3)c(N3CCC(C)CC3)c2c1
90	Cc1ccc2ncc(S(=O)(=O)c3ccc(C)c(C)c3)c(N3CCC(C)CC3)c2c1
93	CC1CCN(c2c(S(=O)(=O)c3cc(Cl)cc(Cl)c3)cnc3cc(Cl)ccc23)CC1

inhibition [%]	SMILES
6	O=S(=O)(c1ccc(F)cc1)c1cnc2ccc(Cl)cc2c1N1CCOCC1
20	N#Cc1cccc(S(=O)(=O)c2cnc3ccc(Cl)cc3c2N2CCOCC2)c1
29	O=S(=O)(c1ccc(F)cc1)c1cnc2cc(F)ccc2c1N1CCOCC1
38	Cc1ccc(S(=O)(=O)c2cnc3cc(Cl)ccc3c2N2CCOCC2)cc1F
92 to 92.4	CC1CCN(c2c(S(=O)(=O)c3cccc(C#N)c3)cnc3cc(F)ccc23)CC1
33	COc1ccc(S(=O)(=O)c2cnc3c(F)cccc3c2N2CCOCC2)cc1
52	O=S(=O)(c1ccc(Cl)cc1)c1cnc2c(F)cccc2c1N1CCOCC1
15	O=S(=O)(c1ccc(Cl)cc1)c1cnc2ccc(Cl)cc2c1N1CCOCC1
75	Cc1ccc2ncc(S(=O)(=O)c3cc(Cl)cc(Cl)c3)c(N3CCC(C)CC3)c2c1
41	COc1ccc(S(=O)(=O)c2cnc3cc(Cl)ccc3c2N2CCOCC2)cc1
93	COc1ccc(S(=O)(=O)c2cnc3cc(Cl)ccc3c2N2CCC(C)CC2)cc1Cl
74.5 to 75	CC1CCN(c2c(S(=O)(=O)c3ccc(F)cc3)cnc3cc(F)ccc23)CC1
93	COc1ccc(S(=O)(=O)c2cnc3cc(Cl)ccc3c2N2CCC(C)CC2)cc1OC
66	Cc1ccc(S(=O)(=O)c2cnc3ccc(C)cc3c2N2CCOCC2)cc1
79	COc1ccc2ncc(S(=O)(=O)c3cc(C)cc(C)c3)c(N3CCC(C)CC3)c2c1
27	COc1ccc2ncc(S(=O)(=O)c3ccc(F)cc3)c(N3CCC(C)CC3)c2c1
28	COc1ccc2ncc(S(=O)(=O)c3ccc(C)c(Cl)c3)c(N3CCOCC3)c2c1
5	O=S(=O)(c1ccccc1)c1cnc2cc(Cl)ccc2c1N1CCOCC1
